Experimental data: ChEMBL document CHEMBL1121663, “(Acylaryloxy)acetic acid diuretics. 3. 2,3-Dihydro-5-acyl-2-benzofurancarboxylic acids, a new class of uricosuric diuretics” (1981)
Values joined by “and” are separate entries in the source; they are usually repeats but may differ in a detail not shown here. Equal entries are not always repeated.

Columns and labels:
Canis familiaris [1] = assay: Compound was tested for diuretic activity in dogs at 5 mg/kg dose after intravenous administration, activity is expressed as urine volume
[2] = Compound was tested for natriuretic activity in chimpanzee at 5 mg/kg dose activity is measured as ratio of clearance of urate / […]; Curate/Cinulin; format: functional
Outline: (§1)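 Inulin iv gave GFR; urate and inulin clearances and Na+, K+, Cl- excretion were measured by AutoAnalyzer. Controls were three 20-min periods; compound was given orally in aqueous solution via nasal catheter. Response was the mean of eight 15-20 min periods, reported as treatment minus control from single experiments.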

Rattus norvegicus [3] = assay: Natriuretic activity in rats at 3 mg/kg of dosage; mequiv of Na; format: functional
Outline: (§2)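 Rats housed three per metabolism cage received placebo vehicle or compound as a suspension in a final volume of 5.0 mL orally, with placebo groups run concurrently. Urine was collected over 0–5 h and analysed for Na+, K+ and Cl− by standard methods. Values are mequiv per cage, given as geometric means of three cages per dose level.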

Rattus norvegicus [4] = assay: Natriuretic activity in rats at 81 mg/kg of dosage; mequiv of Na; format: functional; outline: as §2
Rattus norvegicus [5] = assay: Natriuretic activity in rats at 9 mg/kg of dosage; mequiv of Na; format: functional; outline: as §2
Pan troglodytes [6] = assay: Compound was tested for natriuretic activity in chimpanzee at 5 mg/kg dose activity is measured as microequivalent of Na+/minute; muequiv of Na+/min; format: functional; outline: as §1
Rattus norvegicus [7] = assay: Natriuretic activity in rats at 27 mg/kg of dosage; mequiv of Na; format: functional; outline: as §2
Canis familiaris [8] = assay: Compound was tested for diuretic activity in dogs at 5 mg/kg dose after oral administration measured as microequivalent of K+/minute; format: functional, Canis lupus familiaris, Urine
Outline: (§3)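 Oral dog test: water loading (250 mL po, then 500 mL 1 h later). One hour later bladders were emptied by catheter and compound or placebo given in gelatin capsules. Dogs were kept in metabolism cages. Voided urine plus catheterized bladder urine was pooled at 5 h, and Na+, K+ and Cl- were measured by standard methods. Geometric means are reported.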

Canis familiaris [9] = assay: Compound was tested for diuretic activity in dogs at 5 mg/kg dose after oral administration measured as microequivalent of Cl-/minute; format: functional, Canis lupus familiaris, Urine; outline: as §3
Canis familiaris [10] = assay: Compound was tested for diuretic activity in dogs at 5 mg/kg dose after intravenous administration measured as microequivalent of Cl-/minute; 7/1385 (Control/Drug treated); format: functional, Canis lupus familiaris, Urine
Outline: (§4)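 Intravenous dog clearance study. A priming iv injection of 1.5 mL/kg isoosmotic pH 7.4 phosphate buffer (20 mg PO4/kg) was given first. This was followed by infusion of 3 mL/min pH 7.4 buffer containing 4% mannitol (6.9 mg PO4/min) throughout the experiment. Urinary Na+, K+ and Cl- were measured by standard methods. Each value is the mean of the two highest consecutive 15-min collections.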

Canis familiaris [11] = assay: Compound was tested for diuretic activity in dogs at 5 mg/kg dose after oral administration measured as microequivalent of Na+/minute; format: functional, Canis lupus familiaris, Urine; outline: as §3
Canis familiaris [12] = assay: Diuretic activity in dogs following 5 mg/kg oral administration.
Canis familiaris [13] = assay: Compound was tested for diuretic activity in dogs at 5 mg/kg dose after intravenous administration, activity is expressed as urine volume; 1/6; format: functional, Canis lupus familiaris
Canis familiaris [14] = assay: Compound was tested for diuretic activity in dogs at 5 mg/kg dose after intravenous administration measured as microequivalent of Na+/minute; 4/193 (Control/Drug treated); format: functional, Canis lupus familiaris, Urine
Canis familiaris [15] = assay: Compound was tested for diuretic activity in dogs at 5 mg/kg dose after oral administration measured as microequivalent of Na+/minute
Canis familiaris [16] = assay: Compound was tested for diuretic activity in dogs at 5 mg/kg dose after intravenous administration measured as microequivalent of K+/minute (Control/Drug treated); format: functional, Canis lupus familiaris, Urine; conditions: in the assay text read “oral” for “intravenous”
Canis familiaris [17] = assay: Compound was tested for diuretic activity in dogs at 5 mg/kg dose after intravenous administration measured as microequivalent of Cl-/minute (Control/Drug treated); format: functional, Canis lupus familiaris, Urine; conditions: in the assay text read “oral” for “intravenous”
Canis familiaris [18] = assay: Compound was tested for diuretic activity in dogs at 5 mg/kg dose after intravenous administration measured as microequivalent of Na+/minute; 3/84 (Control/Drug treated); format: functional, Canis lupus familiaris, Urine
Canis familiaris [19] = assay: Compound was tested for diuretic activity in dogs at 5 mg/kg dose after intravenous administration, activity is expressed as urine volume; 0.4/2; format: functional, Canis lupus familiaris
Pan troglodytes [20] = assay: Compound was tested for natriuretic activity in chimpanzee measured as microequivalent of Na+/minute at 10 mg/kg; mequiv of Na; format: functional; outline: as §1
Pan troglodytes [21] = assay: Compound was tested for natriuretic activity in chimpanzee measured as microequivalent of Na+/minute at 0 mg/kg; mequiv of Na; format: functional; outline: as §1
Pan troglodytes [22] = assay: Compound was tested for natriuretic activity in chimpanzee measured as microequivalent of Na+/minute at 1 mg/kg; mequiv of Na; format: functional; outline: as §1
Pan troglodytes [23] = species on record: Pan troglodytes; assay: Compound was tested for natriuretic activity in chimpanzee measured as microequivalent of Na+/minute at […]; mequiv of Na; format: functional; outline: as §1
Pan troglodytes [24] = assay: Compound was tested for natriuretic activity in chimpanzee measured as microequivalent of Na+/minute at 0.0312 mg/kg; mequiv of Na; format: functional; outline: as §1
[25] = Activity is measured as ratio of clearance of urate / […] at 1.0 mg/kg dose; Curate/Cinulin; format: functional
Outline: (§5)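 Inulin iv gave GFR, and urate clearance was measured by AutoAnalyzer. Controls came from three 20-min periods. Aqueous compound was given orally by nasal catheter, and the response was averaged over eight 15-20 min periods. Values are treatment minus control from single experiments.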

[26] = Activity is measured as ratio of clearance of urate / […] at 0.0312 mg/kg; Curate/Cinulin; format: functional; outline: as §5
[27] = Activity is measured as ratio of clearance of urate / […] at 0 mg/kg; Curate/Cinulin; format: functional; outline: as §5
Pan troglodytes [28] = assay: Compound was tested for natriuretic activity in chimpanzee measured as microequivalent of Na+/minute at 1.0 mg/kg dose; mequiv of Na; format: functional; outline: as §1
[29] = Activity is measured as ratio of clearance of urate / […] at 10 mg/kg; Curate/Cinulin; format: functional; outline: as §5
[30] = Activity is measured as ratio of clearance of urate / […] at […]; Curate/Cinulin; format: functional; outline: as §5
Canis familiaris [31] = assay: Compound was tested for diuretic activity in dogs at 5 mg/kg dose after intravenous administration measured as microequivalent of Cl-/minute; 9/510 (Control/Drug treated); format: functional, Canis lupus familiaris, Urine; outline: as §4
Canis familiaris [32] = assay: Compound was tested for diuretic activity in dogs at 5 mg/kg dose after intravenous administration measured as microequivalent of K+/minute; 5/19 (Control/Drug treated); format: functional, Canis lupus familiaris, Urine; outline: as §4

| SMILES | Oral activity (Rattus norvegicus [3]) | Oral activity (Rattus norvegicus [4]) | Oral activity (Rattus norvegicus [5]) | Oral activity (Rattus norvegicus [7]) | Urine volume (Canis familiaris [12]) | further results |
| --- | --- | --- | --- | --- | --- | --- |
| NS(=O)(=O)c1cc(C(=O)O)c(NCc2ccco2)cc1Cl [FUROSEMIDE] | 6 | 234 | 7 | 125 | – | Urine volume (Canis familiaris [1]): 700 mL; Ratio [2]: -0.02; Oral activity (Pan troglodytes [6]): 1035 |
| O=C(c1cccs1)c1cc2c(c(Cl)c1Cl)O[C@H](C(=O)O)C2 | 177 | 339 | 251 | 283 | 501 mL | Oral activity (Canis familiaris [8]): 8.3; Oral activity (Canis familiaris [9]): 53.7; Ratio [2]: 0.132; Cl- excretion (Canis familiaris [10]): 1380 µequiv/min; Oral activity (Pan troglodytes [6]): 1451; Oral activity (Canis familiaris [11]): 46 |
| O=C(c1ccc2c(c1)CC(C(=O)O)O2)c1cccs1 (stereo not drawn) | 6 | 22 | 4 | 7 | – | Urine volume (Canis familiaris [13]): 1 mL/min; Na+ excretion (Canis familiaris [14]): 193 µequiv/min |
| O=C(c1ccco1)c1cc2c(c(Cl)c1Cl)OC(C(=O)O)C2 (stereo not drawn) | 69 | 322 | 150 | 218 | – | – |
| O=C(c1cccs1)c1cc2c(c(Cl)c1Cl)OC(c1nnn[nH]1)C2 (stereo not drawn) | 13 | 29 | 16 | 16 | – | – |
| NNC(=O)C1Cc2cc(C(=O)c3cccs3)c(Cl)c(Cl)c2O1 (stereo not drawn) | 34 | 140 | 81 | 89 | – | – |
| N#CC1Cc2cc(C(=O)c3cccs3)c(Cl)c(Cl)c2O1 (stereo not drawn) | 6 | 8 | 9 | 10 | 190 mL | Oral activity (Canis familiaris [15]): 1; Oral activity (Canis familiaris [16]): 1.1; Oral activity (Canis familiaris [17]): 2.2 |
| CC(=O)c1cc2c(c(Cl)c1Cl)OC(C(=O)O)C2 (stereo not drawn) | 13 | 161 | 26 | 76 | – | Oral activity (Canis familiaris [18]): 3; Urine volume (Canis familiaris [19]): 0.4 mL/min |
| O=C(c1cccs1)c1cc2c(c(Cl)c1Cl)OC(CO)C2 (stereo not drawn) | 16 | 72 | 45 | 68 | – | – |
| O=C(c1cccs1)c1cc2c(c(Cl)c1Cl)O[C@@H](C(=O)O)C2 [listing 1 of 2 here] | – | – | – | – | – | Oral activity (Pan troglodytes [20]): 622 and 482; Oral activity (Pan troglodytes [21]): 26; Oral activity (Pan troglodytes [22]): 711 and 637; Oral activity (Pan troglodytes [23]): 492; Oral activity (Pan troglodytes [24]): 256; Ratio [25]: -0.019; Ratio [26]: 0.01; Ratio [27]: 0.013; Oral activity (Pan troglodytes [28]): 540; Ratio [29]: 0.376 and 0.358 |
| O=C(c1cccs1)c1cc2c(c(Cl)c1Cl)O[C@@H](C(=O)O)C2 [listing 2 of 2 here] | – | – | – | – | – | Ratio [30]: 0.157 |
| O=C(O)c1cc2cc(C(=O)c3cccs3)c(Cl)c(Cl)c2o1 | 32 | 131 | 62 | 88 | 270 mL | Oral activity (Canis familiaris [8]): 1.6; Oral activity (Canis familiaris [9]): 9.8; Ratio [2]: 0.061; Cl- excretion (Canis familiaris [31]): 510 µequiv/min; Oral activity (Pan troglodytes [6]): 396; Oral activity (Canis familiaris [11]): 6.9; K+ excretion (Canis familiaris [32]): 19 µequiv/min |
| NC(=O)C1Cc2cc(C(=O)c3cccs3)c(Cl)c(Cl)c2O1 (stereo not drawn) | 7 | 25 | 9 | 11 | 229 mL | Oral activity (Canis familiaris [8]): 1.7; Oral activity (Canis familiaris [9]): 3; Oral activity (Canis familiaris [15]): 2.1; Oral activity (Canis familiaris [11]): 2.1; Oral activity (Canis familiaris [16]): 1.7; Oral activity (Canis familiaris [17]): 3 |
